Assay results: ChEMBL document CHEMBL1123532, “Conformationally defined adrenergic agents. 3. Modifications to the carbocyclic ring of 5,6-dihydroxy-1-(2-imidazolinyl)tetralin: improved separation of alpha 1 and alpha 2 adrenergic activities” (J Med Chem, 1986)
Several values for one entry are separate records, joined by “and”; a condition that tells them apart may be missing. Identical values can stand only once. Activity calls are given as the source filed them. The rule behind the calls is not given here.

Assays:
[1] = biological target: T1, Adrenergic receptor alpha-2 (Homo sapiens) (UniProt P08913+P18825+P18089); test: Compound was evaluated for alpha-2 adrenergic receptor activity in the phenoxybenzamine (PBZ) - pretreated dog saphenous vein, effective dose (CPD); inactive; type: tissue-based; conditions: Canis lupus familiaris, target entry is the homologue from another species
[2] = biological target: T2, Adrenergic receptor alpha-1 (Homo sapiens) (UniProt P35348+P25100+P35368); test: Compound was evaluated for alpha-1 adrenergic receptor activity in isolated rabbit aortic tissue, effective dose of norepinephrine (NE); conditions: Oryctolagus cuniculus; target entry is the homologue from another species
Method in brief: (§1)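 Helical aortic strip in 10-mL bath of Krebs buffer, pH 7.4, under 2 g initial tension and equilibrated 1 h with four washes. Cumulative norepinephrine curve run from 1 × 10^-8 to 1 × 10^-3 M, each response allowed to plateau. After washout, tension reset to 2 g and a cumulative test-compound curve run in the same tissue. Isometric contraction recorded; molar ED50 taken for each.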

[3] = biological target: T1, Adrenergic receptor alpha-2 (Homo sapiens); test: Compound was evaluated for alpha-2 adrenergic receptor activity in the phenoxybenzamine (PBZ) - pretreated dog saphenous vein, effective dose of norepinephrine (NE); type: tissue-based; conditions: Canis lupus familiaris, target entry is the homologue from another species
Method in brief: (§2)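 Beagle lateral saphenous vein rings (3-4 mm, either sex) in bicarbonate buffer with cocaine, hydrocortisone and propranolol, gassed with 95% O2/5% CO2 at 37 °C, pH 7.45, under 2 g. After maximal NE (1 × 10^-4 M) contraction and 60 min wash, exposed to phenoxybenzamine 1 × 10^-7 M for 30 min, then washed 60 min. Control cumulative NE curve, washout, then test-compound curve in the same tissue. Molar ED50 from isometric contraction.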

[4] = Compound was evaluated for the percent of maximum response of the tissue to NE; type: functional
[5] = biological target: T2, Adrenergic receptor alpha-1 (Homo sapiens); test: Compound was evaluated for alpha-1 adrenergic receptor activity in isolated rabbit aortic tissue, effective dose (CPD); conditions: Oryctolagus cuniculus; target entry is the homologue from another species; method in brief: as §1
[6] = Compound was evaluated for the percent of maximum response of the tissue to NE; IA=Inactive; type: functional
[7] = biological target: T1, Adrenergic receptor alpha-2 (Homo sapiens); test: Compound was evaluated for alpha-2 adrenergic receptor activity in the phenoxybenzamine (PBZ) - pretreated dog saphenous vein, effective dose (CPD); type: tissue-based; conditions: Canis lupus familiaris, target entry is the homologue from another species; method in brief: as §2
[8] = biological target: T2, Adrenergic receptor alpha-1 (Homo sapiens); test: Compound was evaluated for alpha-1 adrenergic activity in isolated rabbit aortic tissue, effective dose (CPD); type: tissue-based; conditions: Oryctolagus cuniculus; Aorta; target entry is the homologue from another species; method in brief: as §1
[9] = biological target: T1, Adrenergic receptor alpha-2 (Homo sapiens); test: Compound was evaluated for alpha-2 adrenergic receptor activity in the phenoxybenzamine (PBZ) - pretreated dog saphenous vein, effective dose (CPD); Inactive; type: tissue-based; conditions: Canis lupus familiaris, target entry is the homologue from another species; method in brief: as §2
[10] = biological target: T2, Adrenergic receptor alpha-1 (Homo sapiens); test: Compound was evaluated for alpha-1 adrenergic receptor activity in isolated rabbit aortic tissue, effective dose (CPD); IA=Inactive; conditions: Oryctolagus cuniculus; target entry is the homologue from another species
Method in brief: (§3)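 Helical aortic strip in Krebs buffer (pH 7.4) at 2 g initial tension, equilibrated 1 h with four washes; isometric contraction recorded. Cumulative norepinephrine curve (1 × 10^-8 to 1 × 10^-3 M), each step to plateau; washes every 10-15 min for 60-90 min, tension reset to 2 g, then cumulative test-compound curve in the same tissue. Molar ED50 values; index (ED50 NE/ED50 CPD) computed per experiment.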

[11] = biological target: T2, Adrenergic receptor alpha-1 (Homo sapiens); test: Compound was evaluated for alpha-1 adrenergic activity in isolated rabbit aortic tissue, effective dose of norepinephrine (NE); type: tissue-based; conditions: Oryctolagus cuniculus; Aorta; target entry is the homologue from another species; method in brief: as §3

| ED50 [1] | ED50 [10] | ED50 [11] [nM] | Compound | ED50 [2] [nM] | ED50 [3] [nM] | Emax [4] | ED50 [5] [nM] | Emax [6] | ED50 [7] | ED50 [8] [µM] | ED50 [9] |
| --- | --- | --- | --- | --- | --- | --- | --- | --- | --- | --- | --- |
| inactive |  |  | CCC1(CC)CC[C@H](C2=NCCN2)c2ccc(O)c(O)c21 | 98 | 603 | 44 | 47000 | inactive |  |  |  |
|  |  |  | C[C@@H]1CCc2c(ccc(O)c2O)[C@H]1C1=NCCN1 | 48 | 560 |  |  |  | 4500 nM | 4.39 |  |
|  |  |  | CC1(C)CC[C@H](C2=NCCN2)c2ccc(O)c(O)c21 | 125 | 1240 | 100 | 284 | inactive |  |  | inactive |
|  |  |  | Oc1ccc2c(c1O)OCC[C@@H]2C1=NCCN1 | 67 | 720 | 118 and 107 | 35 |  | 35 nM |  |  |
|  |  |  | Oc1ccc2c(c1O)CCCC2C1=NCCN1 (stereo unspecified) | 140 | 720 | 114 and 102 | 17 |  | 5 nM |  |  |
|  |  |  | C[C@]1(C2=NCCN2)CCCc2c1ccc(O)c2O | 41 | 924 | 69 and 76 | 16600 |  | 6100 nM |  |  |
|  | inactive | 73 | Oc1ccc2c(c1O)CC[C@@H](c1ccccc1)[C@@H]2C1=NCCN1 |  | 519 |  |  | inactive | inactive |  |  |
|  |  |  | Oc1ccc2c(c1O)SCC[C@@H]2C1=NCCN1 | 219 | 526 | 129 and 105 | 20 |  | 19 nM |  |  |
